OXTR ag: activates the human oxytocin receptor. AID 2435. P30559. hit rate 0.32% among 320,000. CHO-OTR cells, Fluo-8 calcium fluorescence; normalized: DMSO 0%, oxytocin 100%. activation, % at 3 µM;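 active = activation above the mean of all tested compounds plus 3 SD, cutoff set per screening run, cut at about 20% in these data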;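 note: peak over basal fluorescence ratio from a 100 s FLIPR kinetic read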
Target sequence (P30559 whole entry, looked up): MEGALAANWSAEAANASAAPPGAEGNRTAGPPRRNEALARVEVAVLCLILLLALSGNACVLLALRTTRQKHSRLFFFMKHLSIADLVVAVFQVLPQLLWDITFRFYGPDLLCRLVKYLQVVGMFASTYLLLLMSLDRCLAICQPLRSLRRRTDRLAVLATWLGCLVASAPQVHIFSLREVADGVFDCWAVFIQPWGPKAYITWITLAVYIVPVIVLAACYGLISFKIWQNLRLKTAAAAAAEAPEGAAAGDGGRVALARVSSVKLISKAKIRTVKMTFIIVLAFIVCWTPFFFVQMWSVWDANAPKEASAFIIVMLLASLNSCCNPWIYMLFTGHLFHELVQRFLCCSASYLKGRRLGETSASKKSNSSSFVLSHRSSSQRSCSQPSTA
TRPML3 ag: agonists of human TRPML3 channel; Q8TDD5; HEK293 TRPML3-YFP, Fluo-8 calcium fluorescence; 100% = the carbachol control signal; activation, % at 3 µM; hit rate 0.29% among 220,000; AID 1448;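 active = activation above its plate's cutoff, the mean activation of the plate's test wells plus 3 SD, cut at about 12% in these data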;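 note: 0% = DMSO only wells and 100% = carbachol wells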
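Test system: HEK293 cells stably carrying human TRPML3-YFP; Doses: single dose, 3 µM final nominal compound, 0.3% DMSO final; Schedule: dye loading 1 h 37 °C then 30 min ambient, 125 s read; Technique: Fluo-8 calcium fluorescence; Benchmarks: high control carbachol 87 µM, low control DMSO.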
OXTR potentiate: human OXTR potentiation; hit rate 0.061% among 320,000; AID 2445; activation, % at 3 µM; CHO-OTR cells, Fluo-8 calcium fluorescence, potentiator mode; 0% = oxytocin EC15, 100% = EC100;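 active = activation above that plate's cutoff, the mean activation of tested compounds plus 3 SD, cut at about 6.6% in these data, passing the limit was not always enough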;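 note: 100% uses oxytocin at 75 nM as the full agonist control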
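Assay system: CHO-OTR cells, human receptor / Also added: oxytocin at about EC15, sub-maximal agonist stimulus / Dosing: single dose, 3.0 µM nominal final compound concentration / Incubation: 6 min pre-incubation, 100 s read / Technique: Fluo-8 calcium dye fluorescence / Read-out: % activation vs EC15 and EC100 oxytocin / Benchmarks: EC15 oxytocin low, 75 nM oxytocin high / Replicates: singlicate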
V1aR counter: activates human V1a receptor in oxytocin agonist counter-screen; activation, % at 3 µM; hit rate 0.25% among 320,000; CHO-V1R cells, Fluo-8 calcium fluorescence, agonist mode; 0% DMSO, 100% 3 nM vasopressin; P37288;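 active = activation above the mean activation of all tested compounds plus 3 SD, per screening run, cut at about 20% in these data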;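 note: signal is peak over basal fluorescence ratio across a 100 second FLIPR read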
CRFBP-R2 agonist: CRF-BP/CRF-R2 complex agonism | HEK293 CRF-R2/CRF-BP, calcium dye fluorescence (FLIPR); percent of saturating CRF peptide response | activation, % at 13.2 µM | hit rate 0.46% among 350,000;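 active = activation of at least 50%, plus an integration ratio under a set limit after plate pattern correction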;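 note: plate controls were neutral control wells without compound for no effect and CRF at EC100 for full effect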
TRPN1 ag: agonists of zebrafish TRPN1 channel; HEK293 zebrafish TRPN1-YFP, Fluo-8 calcium fluorescence; 100% = response to 87 µM carbachol; activation, % at 3 µM; hit rate 0.18% among 220,000;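 active = activation above its plate's cutoff, the mean activation of test wells on that plate plus 3 SD, cut at about 19% in these data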;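 note: 0% = DMSO alone and 100% = 87 µM carbachol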
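System: zebrafish TRPN1-YFP in HEK293 cells / Dosing: 3 µM single point / Timing: dye loading 1 h at 37 °C, then 30 min room temperature / Signal: Fluo-8 calcium fluorescence, excitation 470-495 nm, emission 515-575 nm / Read-out basis: percent activation from peak over basal fluorescence ratio, control-normalized / Control set: high carbachol 87 µM, low DMSO alone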
V1R ag confirm: human V1a receptor agonism, confirmation; shares compounds with V1aR counter; CHO-V1R cells, Fluo-8 calcium fluorescence, agonist; activation, % at 3 µM; hit rate 20% among 180; AID 434964;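 active = average activation exceeds primary screen hit cutoff, cut at about 21% in these data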;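 note: peak over basal fluorescence ratio during a 100 s FLIPR read; 0% = DMSO only wells and 100% = 3 nM vasopressin wells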
OXTR ag counter: OXTR agonism, counter-screen for V1R agonists; shares compounds with V1aR counter; activation, % at 3 µM; CHO-OTR cells, Fluo-8 calcium fluorescence, agonist; hit rate 10% among 180;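 active = mean activation over three repeats above the cutoff from the earlier oxytocin receptor agonist screen, cut at about 20% in these data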;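 note: peak over minimum fluorescence ratio within a 100 second FLIPR read; 0% = DMSO only wells and 100% = oxytocin high control wells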
The depositor's hits bear a star; / = no result shown. Rows were chosen to be rich in hits. Some 0.83% of all compounds tested hit in one or more screens of this group.

SMILES	OXTR ag	TRPML3 ag	OXTR potentiate	V1aR counter	CRFBP-R2 agonist	TRPN1 ag	V1R ag confirm	OXTR ag counter
O=C(C[C@H]1C/C=C\CC[C@H](Cc2ccc(F)cc2)C(=O)OC[C@H]2CCCN2C1=O)NCCO	-0.7	/	-4.3	1.1	-1.7	/	/	/
C#CCOCCOCCOCCNc1nc(N2CCN(C(=O)CCCCCCCCCCNC(=O)[C@@H](CCC(=O)O)n3cc(CCCCCN)nn3)CC2)nc(N2CCN(C(=O)CCCCCCCCCCNC(=O)[C@H](CCCCN)n3cc(C[C@@H](C)CC)nn3)CC2)n1	7.0	/	-16.2	44.8*	148.9*	/	43.6*	9.1
Cc1ccc(C)c(Nc2c([N+](=O)[O-])ccc3nonc23)c1	10.9	/	-7.8	22.2*	-2.3	/	18.2	4.8
CCSc1nc(O)cc(=O)n1CC	5.0	0.8	-1.1	25.1*	-1.9	0.3	0.0	0.2
COc1ccc(S(=O)(=O)NCCSCc2ccc(Cl)cc2)cc1NC(C)=O	/	/	/	/	1.5	/	/	/
CC(Sc1nnnn1C)C(=O)NC1CCCC1 (configuration not stated)	1.4	/	9.3	1.0	-0.6	/	/	/
O=C1NC(=O)C2(N1)c1ccccc1-c1ccccc12	/	/	/	/	-1.3	/	/	/
CCCC1(c2ccccc2)NC(=O)N(CC(=O)NCc2ccc(C)cc2)C1=O (configuration not stated)	0.2	/	-19.1	0.8	-1.0	/	/	/
O=C(CN1CCN(S(=O)(=O)c2cccs2)CC1)N1CCCCC1	/	/	/	/	-0.1	/	/	/
C#CCOCCOCCOCCNc1nc(N2CCN(C(=O)CCCCCCCCCCNC(=O)[C@H](CCCCN)n3cc(C)nn3)CC2)nc(N2CCN(C(=O)CCCCCCCCCCNC(=O)[C@@H]([C@H](C)O)n3cc(C)nn3)CC2)n1	9.9	/	-11.5	30.7*	10.3	/	8.0	1.8
Fc1ccc(CSc2ccc3nnc(-c4cccs4)n3n2)cc1	-0.6	0.6	-9.8	23.7*	2.2	-0.4	1.0	-0.1
C=CCn1cc(CN2CCC(C(=O)Nc3cccc(-c4cccc(Cl)c4)c3)CC2)c(C)n1	5.1	/	-8.4	22.5*	-0.2	/	-0.3	-0.2
C#CCOCCOCCOCCNc1nc(N2CCN(C(=O)CCCCCCCCCCNC(=O)Cn3cc(CCCCCN)nn3)CC2)nc(N2CCN(C(=O)CCCCCCCCCCNC(=O)Cn3cc(C[C@@H](C)O)nn3)CC2)n1	10.2	/	-13.4	26.9*	31.4	/	7.9	3.5
O=C(NCc1ccco1)C1CC(c2ccccc2C(F)(F)F)=NO1 (configuration not stated)	-0.6	/	-5.9	0.2	-1.2	/	/	/
CCOc1ccc(OCCC(=O)OCC(=O)NC2CCCCC2)cc1	-0.4	/	-1.6	2.8	-2.2	/	/	/
COc1cc(/C=C2\S/C(=N/S(=O)(=O)Cc3ccccc3)NC2=O)c([N+](=O)[O-])cc1OC	1.6	1.4	2.9	1.6	2.7	0.7	/	/

High-throughput results deposited in PubChem by several laboratories.
